In PMC6400527 (The Journal of General Physiology, 2019):
Read-outs that look alike come from different tables or passages of the source. One block for each compound: values may come before it.

How the values were obtained:
[1] = tested on: AgA(15) channels in DC18:1PC/n-decane bilayer; assay: gA single-channel electrophysiology, AgA; assay type: biochemical; settings: mean ± SE, n = 3–4
Method in brief: (§1)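 Bilayer of DC18:1PC in n-decane formed across a 1–1.5 mm Teflon hole. It was co-doped with AgA(15) (total a few pM) and gA−(13) (~10-fold higher). Test compound from DMSO stock was added to both sides at increasing concentrations. Patches were isolated with 20–40 µm punch electrodes in 1 M NaCl, 10 mM HEPES pH 7, 25 ± 1°C, ±200 mV. Signals were filtered at 5 kHz, sampled at 20 kHz, then filtered at 200–500 Hz. Events were detected by a transition-based algorithm. Lifetimes came from single-exponential fits of survivor histograms, normalized to no-drug lifetimes in the same experiment. n = 3–4.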

[2] = tested on: gA^−(13) channels in DC18:1PC/n-decane bilayer; assay: gA single-channel electrophysiology, gA−; assay type: biochemical; settings: mean ± SE, n = 3–4
Method in brief: as §1

[3] = Bilayer elastic coefficient HB / property altered, from lifetimes of gA−; settings: for bilayer property primarily altered: single-channel electrophysiology; for decrease of HB (bilayer elastic coefficient): 100 µM, HB of unmodified bilayer ∼22 kBT/nm^2
[4] = ref Karson et al., 1993; Bolo et al., 2000; cited from earlier work
[5] = biological target: des-(D-Val-Gly)gA^−, chain-shortened enantiomer of gramicidin A; assay: single-channel electrophysiology
[6] = biological target: des-(D-Val-Gly)gA^−, chain-shortened enantiomer of gramicidin A; assay: single-channel electrophysiology; remark: listed apart in the source
[7] = biological target: des-(D-Val-Gly)gA^−, chain-shortened enantiomer of gramicidin A; assay: single-channel electrophysiology; remark: listed apart in the source
[8] = biological target: des-(D-Val-Gly)gA^−, chain-shortened enantiomer of gramicidin A; assay: single-channel electrophysiology; remark: listed apart in the source
[9] = biological target: des-(D-Val-Gly)gA^−, chain-shortened enantiomer of gramicidin A; assay: single-channel electrophysiology; remark: listed apart in the source
[10] = biological target: des-(D-Val-Gly)gA^−, chain-shortened enantiomer of gramicidin A; assay: single-channel electrophysiology; remark: listed apart in the source
[11] = biological target: [Ala^1]gA, 15-amino-acid analogue of gramicidin A; assay: single-channel electrophysiology
[12] = biological target: [Ala^1]gA, 15-amino-acid analogue of gramicidin A; assay: single-channel electrophysiology; remark: listed apart in the source
[13] = biological target: [Ala^1]gA, 15-amino-acid analogue of gramicidin A; assay: single-channel electrophysiology; remark: listed apart in the source
[14] = biological target: [Ala^1]gA, 15-amino-acid analogue of gramicidin A; assay: single-channel electrophysiology; remark: listed apart in the source
[15] = biological target: [Ala^1]gA, 15-amino-acid analogue of gramicidin A; assay: single-channel electrophysiology; remark: listed apart in the source
[16] = biological target: [Ala^1]gA, 15-amino-acid analogue of gramicidin A; assay: single-channel electrophysiology; remark: listed apart in the source

Compound: CN(C)CCC=C1c2ccccc2CCc2ccccc21 [Amitriptyline]
- τAD,15/τcntrl,15 (normalized AgA(15) lifetime) ([1]; 100 µM): 1.5 ± 0.1
- τAD,13/τcntrl,13 (normalized gA−(13) lifetime) ([2]; 100 µM): 1.6 ± 0.1
- bilayer property primarily altered [3]: intrinsic curvature

Compound: CN(C)CCCC1(c2ccc(F)cc2)OCc2cc(C#N)ccc21 (centres unmarked) [Citalopram]
- bilayer property primarily altered [3]: intrinsic curvature

Compound: CN(C)CCCC1(c2ccc(F)cc2)OCc2cc(C#N)ccc21 (centres unmarked) [Citalopram (R−), Citalopram]
- τAD,15/τcntrl,15 (normalized AgA(15) lifetime) ([1]; 250 µM): 1.78 ± 0.04
- τAD,13/τcntrl,13 (normalized gA−(13) lifetime) ([2]; 250 µM): 1.8 ± 0.1

Compound: CNCCC(Oc1ccc(C(F)(F)F)cc1)c1ccccc1 (centres unmarked) [Fluoxetine (S+), Fluoxetine]
- τAD,15/τcntrl,15 (normalized AgA(15) lifetime) ([1]; 100 µM): 2.3 ± 0.3
- τAD,13/τcntrl,13 (normalized gA−(13) lifetime) ([2]; 100 µM): 2.9 ± 0.4
- decrease of HB (bilayer elastic coefficient) [3]: ~2.3 ± 0.5 kBT/nm^2

Compound: CNCCC(Oc1ccc(C(F)(F)F)cc1)c1ccccc1 (centres unmarked) [Fluoxetine]
- bilayer property primarily altered [3]: bilayer elasticity
- concentration in brain [4]: up to 10 µM

Compound: CN(C)CCCC1(c2ccc(F)cc2)OCc2cc(C#N)ccc21 (centres unmarked) [Citalopram (S+), Citalopram]
- τAD,15/τcntrl,15 (normalized AgA(15) lifetime) ([1]; 250 µM): 1.9 ± 0.2
- τAD,13/τcntrl,13 (normalized gA−(13) lifetime) ([2]; 250 µM): 2.0 ± 0.2

Compound: CNCCC(Oc1ccc(C(F)(F)F)cc1)c1ccccc1 (centres unmarked) [Fluoxetine (R−), Fluoxetine]
- τAD,15/τcntrl,15 (normalized AgA(15) lifetime) ([1]; 100 µM): 2.3 ± 0.3
- τAD,13/τcntrl,13 (normalized gA−(13) lifetime) ([2]; 100 µM): 3.1 ± 0.6
- decrease of HB (bilayer elastic coefficient) [3]: ~3.0 ± 0.3 kBT/nm^2

- normalised single-channel (dimer) lifetime τ (AD,13)/τ (cntrl,13) [5]: 1.6
- normalised single-channel (dimer) lifetime τ (AD,13)/τ (cntrl,13) [6]: 2.9
- normalised single-channel (dimer) lifetime τ (AD,13)/τ (cntrl,13) [7]: 2
- normalised single-channel (dimer) lifetime τ (AD,13)/τ (cntrl,13) [8]: 3.1
- normalised single-channel (dimer) lifetime τ (AD,13)/τ (cntrl,13) [9]: 1.8
- normalised single-channel (dimer) lifetime τ (AD,13)/τ (cntrl,13) [10]: 1.5
Compound: des-(D-Val-Gly)gA^−, chain-shortened enantiomer of gramicidin A (peptide)

- normalised single-channel (dimer) lifetime τ (AD,15)/τ (cntrl,15) [11]: 1.5
- normalised single-channel (dimer) lifetime τ (AD,15)/τ (cntrl,15) [12]: 2.3
- normalised single-channel (dimer) lifetime τ (AD,15)/τ (cntrl,15) [13]: 1.9
- normalised single-channel (dimer) lifetime τ (AD,15)/τ (cntrl,15) [14]: 2.3
- normalised single-channel (dimer) lifetime τ (AD,15)/τ (cntrl,15) [15]: 1.78
- normalised single-channel (dimer) lifetime τ (AD,15)/τ (cntrl,15) [16]: 1.4
Compound: [Ala^1]gA, 15-amino-acid analogue of gramicidin A (peptide)

Compound: CN(C)CCCN1c2ccccc2CCc2ccccc21 [Imipramine]
- τAD,15/τcntrl,15 (normalized AgA(15) lifetime) ([1]; 100 µM): 1.4 ± 0.1
- τAD,13/τcntrl,13 (normalized gA−(13) lifetime) ([2]; 100 µM): 1.5 ± 0.1
- decrease of HB (bilayer elastic coefficient) [3]: ~1.3 ± 0.9 kBT/nm^2
- bilayer property primarily altered [3]: intrinsic curvature
